Shown are actives, neighbours in structure and some others; about 4.2% of the full set was active somewhere.
Rad51 HR inh: Rad51 (human) homologous recombination inhibition; Q06609; hRad51 DNA strand exchange, fluorescence dequenching; inhibition, % at 10 µM; 0.085% of 200,000 active; AID 1385;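 active means inhibition above 40% at the single screening dose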;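 further: 0% = DMSO control wells and 100% = blanks with heterologous ssDNA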
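System: hRad51 filaments on single-stranded DNA; reagent: Fluorescein- and BHQ1-tagged 47-mer duplex; compound dosing: one concentration, 10 µM final; timing: filaments 15 min 37 °C, then compound 30 min; measured by: fluorescein emission 520 nm, excitation 485 nm; benchmarks: per-plate controls and blanks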
KCC2 mod: modulators of human KCC2 chloride dependent transport | KCC2 cells, thallium flux FluoZin-2 fluorescence | B-score of Tl+ flux slope (higher = more flux/activation; lower = inhibition) at 10 µM | 2.2% of 190,000 active | AID 1456;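 active means thallium flux slope and its plate-corrected score both differing from the plate sample mean at a set confidence after two filtering rounds, in either direction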;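 further: slope of fluorescence scaled to starting intensity during 10 to 20 s after thallium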
Target sequence (Q9H2X9 whole entry, looked up): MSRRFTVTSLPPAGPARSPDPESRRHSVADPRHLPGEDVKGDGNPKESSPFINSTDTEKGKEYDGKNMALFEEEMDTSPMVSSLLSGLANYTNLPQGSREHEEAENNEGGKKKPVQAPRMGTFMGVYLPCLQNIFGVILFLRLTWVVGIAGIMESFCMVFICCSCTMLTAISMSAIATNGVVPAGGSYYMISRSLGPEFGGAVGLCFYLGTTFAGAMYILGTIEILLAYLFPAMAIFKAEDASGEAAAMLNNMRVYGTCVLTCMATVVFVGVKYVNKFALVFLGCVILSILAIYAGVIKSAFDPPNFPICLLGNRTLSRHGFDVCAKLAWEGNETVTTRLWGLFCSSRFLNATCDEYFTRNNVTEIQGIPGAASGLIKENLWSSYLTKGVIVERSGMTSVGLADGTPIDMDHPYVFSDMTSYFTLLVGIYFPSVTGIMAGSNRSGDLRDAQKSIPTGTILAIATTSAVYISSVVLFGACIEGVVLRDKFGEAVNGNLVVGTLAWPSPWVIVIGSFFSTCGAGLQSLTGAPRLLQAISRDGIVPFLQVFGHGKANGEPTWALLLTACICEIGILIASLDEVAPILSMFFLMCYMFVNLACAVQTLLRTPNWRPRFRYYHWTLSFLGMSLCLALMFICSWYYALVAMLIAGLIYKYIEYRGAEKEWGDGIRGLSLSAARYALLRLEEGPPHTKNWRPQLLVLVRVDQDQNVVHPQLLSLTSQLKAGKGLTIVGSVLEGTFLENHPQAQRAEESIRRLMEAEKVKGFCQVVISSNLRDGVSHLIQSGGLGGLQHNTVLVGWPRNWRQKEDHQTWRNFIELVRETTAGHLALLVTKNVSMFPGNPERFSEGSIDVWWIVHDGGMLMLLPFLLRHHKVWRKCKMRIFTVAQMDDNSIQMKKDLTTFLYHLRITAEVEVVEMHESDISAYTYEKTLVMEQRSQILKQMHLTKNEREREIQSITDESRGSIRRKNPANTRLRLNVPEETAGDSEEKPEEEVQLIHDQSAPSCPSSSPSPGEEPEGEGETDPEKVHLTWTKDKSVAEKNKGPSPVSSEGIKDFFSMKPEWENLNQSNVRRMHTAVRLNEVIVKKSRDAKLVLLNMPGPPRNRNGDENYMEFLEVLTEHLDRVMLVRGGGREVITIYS
Autophagy mod: autophagy modulation, high-content screen; calls only at 10 µM (by protocol); 0.98% of 190,000 active; MEF GFP-LC3 puncta imaging; test concentration mostly 10 µM;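 active means percentage of spot-positive cells more than 3 SD above its plate mean, without a fluorescence outlier flag or 80% toxicity; inconclusive means no clear call, values can overlap the other calls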;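 further: spot-positive cell cutoff set from DMSO-treated cells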
WT yeast gro inh: growth inhibition of WT yeast, mitochondrial fusion screen; mitochondrial fusion phenotypic screen, WT strain; inhibition, % at 10 µM; 2.1% of 190,000 active; AID 1362; in the data active means inhibition above about 58%; tested in S. cerevisiae
SKKanGAS inh: blocks kanamycin growth of S. pyogenes SKKanGAS strain. BacTiter-Glo, 6 h. inhibition, % at 7.5 µM. 1.3% of 300,000 active. AID 1662;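 active means mean replicate score, as percent of positive control median, at least 50; inconclusive means mean below 50 but one replicate at or above 50; inactive means mean and every replicate below 50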;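 further: strain carries kanamycin resistance gene driven by streptokinase promoter and grows in 40 µg/ml kanamycin; loss of luminescence reflects streptokinase promoter inhibition or plain growth inhibition; 0% = median of DMSO wells and 100% = positive control at its reference dose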
Ins promoter up: MIN6 insulin promoter up-regulation; MIN6 insulin promoter-GFP reporter, high-content imaging; stronger effect = higher value; z-score at 5 µM; 0.3% of 190,000 active; AID 1625;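 active means z-score above 3 at 5 µM with at least 500 cells counted in the well; inconclusive means wells under 500 cells, flagged as cytotoxic or low count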
KCC2 sec1: confirmation of human KCC2 transport modulators. 15% of 3,700 active. HEK293-KCC2, thallium flux, FluoZin2 fluorescence; stronger effect = higher value. AID 1713. shares compounds with KCC2 mod. normalised thallium flux (F/F0 slope) at 10 µM;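 active means thallium flux slope above the same plate's solvent-only control mean plus 3 SD; inconclusive means the two replicate wells disagree; inactive means no significant difference from solvent-only control wells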
KCC2 bumet counter: bumetanide-insensitive thallium flux in KCC2 cells with ouabain, counter-screen; shares compounds with KCC2 mod; HEK293-KCC2 + bumetanide/ouabain, thallium flux FluoZin2; stronger effect = higher value; normalized thallium flux at 10 µM; 49% of 3,700 active;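 active means thallium entry rate above the same plate's blocked-transporter control wells by more than 3 SD; inconclusive means the two repeat wells disagree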;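 further: raw slope of fluorescence over initial fluorescence between 10 and 20 s after thallium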
KCC2 sec2: confirmation of human KCC2 transport modulators. HEK293-KCC2, thallium flux FluoZin2 fluorescence; actives lie on both sides; F/F0 rise rate, 10–20 s post-thallium. normalized thallium flux at 10 µM. 23% of 3,700 active. shares compounds with KCC2 mod;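 active means thallium flux slope more than 3 SD above or below the plate's solvent-only control mean, mostly below; inconclusive means the two repeat wells disagreed; inactive means no significant shift from solvent-only controls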;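 further: raw slope with 0.1% DMSO as baseline and bumetanide as block control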
HEK counter1: counter-screen for KCC2 modulators: effect in parental HEK293 cells; thallium flux FluoZin2, ouabain; baseline-ratio fluorescence slope, 10–20 s after thallium; 46% of 3,700 active; AID 1716; shares compounds with KCC2 mod; thallium flux rate (normalised fluorescence) at 10 µM;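 active means thallium flux rate significantly above the same plate's solvent-only control wells, beyond their mean plus 3 SD; inconclusive means the two replicate wells gave conflicting results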
KCC2 retest ouab: confirmation of human KCC2 modulators with ouabain. shares compounds with KCC2 mod. HEK293-KCC2, thallium flux FluoZin2 fluorescence; bidirectional: low = inhibitor, high = activator. raw Tl+ flux slope (below DMSO = inhibition, above = activation) at 10 µM. 48% of 3,700 active. AID 1717;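 active means thallium flux slope beyond 3 SD from same-plate DMSO control mean in most replicates, usually higher, sometimes lower; inconclusive means repeat tests gave conflicting results; inactive means no significant difference from controls in most replicates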;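 further: slope of initial-normalized fluorescence between seconds 10 and 20 after thallium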
HEK293 Tl flux2: counter-screen for KCC2 modulators: effect in parental HEK293 cells; shares compounds with KCC2 mod; thallium flux slope at 10 µM; 33% of 3,700 active; thallium flux FluoZin-2 fluorescence slope;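 active means thallium flux slope above the same plate's solvent-control mean plus 3 SD in both duplicate wells; inconclusive means duplicate wells that disagreed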;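 further: run without ouabain in cells lacking the KCC2 cotransporter; slope of fluorescence scaled to its starting value between 10 and 20 s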
Active calls of the source: *; i = inactive; ? = inconclusive; · = no result shown.

SMILES	Rad51 HR inh	KCC2 mod	Autophagy mod	WT yeast gro inh	SKKanGAS inh	Ins promoter up	KCC2 sec1	KCC2 bumet counter	KCC2 sec2	HEK counter1	KCC2 retest ouab	HEK293 Tl flux2
S=c1[nH]cnc2scc(-c3ccc(Cl)cc3)c12	4.3	181*	·	·	76.1*	-1.13	0.0627*	0.168*	0.0578*	?	0.117*	0.0624*
S=c1[nH]cnc2scc(-c3ccc(Br)cc3)c12	-2.0	48.1*	i	-3.4	2.0	-0.85	0.0548*	0.144*	?	?	0.0936*	0.0268*
CCc1cc(C(=O)N2CCCC(C(=O)c3cccc4ccccc34)C2)n(C)n1 (centres undefined)	·	·	i	4.3	-5.9	-1.45	·	·	·	·	·	·
O=S(=O)(Nc1c(S(=O)(=O)c2ccccc2)c2nc3ccccc3nc2n1C1CCCCC1)c1ccccc1	-4.8	-4.33*	i	-2.3	91.0*	-0.25	0.00829	0.00604	0.0341	0.00386	?	0.0116
CCC1=NN2C(=N)/C(=C\c3cccn3-c3cccc(Cl)c3)C(=O)N=C2S1	-6.9	8.8*	i	61.6*	35.8	-0.25	0.0167	0.0503*	?	0.0209*	0.0263*	0.0212*
CCCCN(CC)S(=O)(=O)c1ccc(C(=O)Nc2nnc(-c3cccs3)o2)cc1	0.0	22.5*	i	11.8	97.9*	0.85	0.016*	0.0749*	0.0294	0.0361*	0.0504*	0.011*
Cc1onc(C(=O)N2CCC(Cc3ccccc3)CC2)c1[N+](=O)[O-]	·	·	·	·	8.9	·	·	·	·	·	·	·
Cc1ccc2nc(-c3ccccc3)c(CN3CCOCC3)n2c1	6.3	4.34*	i	-6.3	-4.5	-0.12	0.00974	0.006	0.0353	0.00391	0.0206	0.0117
Oc1ccc(-c2nc(-c3ccc(O)c(O)c3)cs2)cc1	0.8	-3.54*	i	-10.4	4.5	-1.59	0.00946	0.00753	?	0.00624	0.014*	0.01
Cc1cc(C)c(S(=O)(=O)N(C)CC(=O)NCCCn2ccnc2)c(C)c1	·	·	·	·	5.4	·	·	·	·	·	·	·
O=C(NC(=S)Nc1ccc(-c2nc3ncccc3o2)cc1)c1ccccc1F	·	4.7*	i	-0.4	51.9*	1.33	0.00813	0.0133*	0.0328	0.0109*	?	0.0115
O=C(OCCCc1ccncc1)c1ccc(S(=O)(=O)N2CCOCC2)cc1	-0.6	·	i	-5.2	4.5	-0.54	0.00954	0.0183*	0.0335	0.0109*	0.0222	0.0114*
CNc1nc(-c2ccc3c(c2)CCN3C(=O)c2ccccc2F)cs1	5.2	-4.26*	i	12.2	16.2	-1.4	0.009	0.00654	0.0348	0.00363	0.0188	0.0112
O=C(N/N=C1\CCCc2ccccc21)c1cccc([N+](=O)[O-])c1	·	4.4*	i	4.4	-7.8	·	?	0.0226*	0.0333	0.0117*	0.0258	0.0117*
C=CCNC(=O)c1c(CSc2ccc(F)cc2)noc1C(=O)NCCC	·	·	·	·	-0.7	·	·	·	·	·	·	·
COc1ccc(NC(=O)CC2C(=O)N(C)C(=S)N2Cc2ccc3c(c2)OCO3)cc1 (centres undefined)	0.7	7.34*	i	-30.4	-1.6	-0.09	0.00813	0.006	0.0334	0.00407	0.0186	0.0116
O=[N+]([O-])c1ccc(C23CC4CC(CC(O)(C4)C2)C3)cc1	·	·	·	·	-6.0	·	·	·	·	·	·	·
COc1ccc(NC(=S)/N=C(\N)Nc2nc(C)c3ccccc3n2)cc1	2.3	-3.55*	·	·	-7.3	-1.49	0.00702	0.00487	0.0256*	0.00708	0.0166*	0.00976
C[C@H]1CC[C@H]2C(=O)N3[C@H](c4cccc(N5CCCC5=O)c4)[C@@H](C)CC[C@H]3C(=O)N2[C@@H]1c1cccc(N2CCCC2=O)c1	·	4.91*	i	-6.2	-0.3	0.51	0.00658	0.005	?	0.00766	0.0178	0.0111
CC(C)Cn1c(N)c(C(=O)COC(=O)[C@@H]2CCCN2C(=O)c2cccs2)c(=O)n(C)c1=O	4.5	-0.164	i	-6.9	-10.0	0	·	·	·	·	·	·
Cc1ccc2[nH]c(=O)c(C(c3nnnn3CC3CCCO3)N3CCc4ccccc4C3)cc2c1 (centres undefined)	0.1	0.395	i	10.4	-12.1	-0.43	·	·	·	·	·	·
O=C(CCN1C(=O)c2ccccc2S1(=O)=O)N1CCN(c2cccc(Cl)c2)CC1	·	·	·	·	-7.5	·	·	·	·	·	·	·
Cc1ccccc1NC1=NC(C)(C)N=C(N)N1	-9.5	0.021	i	-12.0	-0.7	-0.03	·	·	·	·	·	·
O=C(NCc1ccccc1)c1nc2c(nnn2Cc2cccc(Cl)c2)c(=O)[nH]1	-5.1	-5.13*	i	-19.8	22.3	·	0.00596	0.00553	0.0236*	0.00625*	0.013*	?
COc1ccc(CCNC(=S)NC(=O)c2cccc(Cl)c2)cc1OC	-5.7	4.5*	·	·	4.7	0	0.01	0.0317*	0.0318	0.0118*	0.0257	?
SMILES	Rad51 HR inh	KCC2 mod	Autophagy mod	WT yeast gro inh	SKKanGAS inh	Ins promoter up	KCC2 sec1	KCC2 bumet counter	KCC2 sec2	HEK counter1	KCC2 retest ouab	HEK293 Tl flux2
Cc1noc(C(=O)NCc2ccc(F)cc2)c1Cl	-4.6	6.8*	i	-2.4	0.2	0.74	0.00848	0.00673	0.0287	0.00697	0.0207	0.00947
Cc1ccc2c(CC(=O)NC3=NCCS3)coc2c1	0.5	·	i	2.5	5.1	·	·	·	·	·	·	·
CCc1cc(-c2n[nH]c(=S)n2-c2cccc(C)c2)cs1	·	42.7*	i	61.3*	-8.5	0.32	0.0118*	0.114*	0.0291	0.0198*	0.0471*	0.01
O=C(Cn1cnc2c(nnn2-c2ccc(F)cc2)c1=O)N1CCCc2ccccc21	-1.9	-4.42*	i	2.2	-7.7	0.07	0.00713	0.00479	0.0269	0.0075	0.0165	0.00985
COc1ccc(NC(=O)CN(C)Cc2cccs2)cc1Cl	·	·	·	·	-8.5	·	·	·	·	·	·	·
CCNC(=S)N1CCN(Cc2ccc3c(c2)OCO3)CC1	-8.5	-0.0547	i	2.3	-0.8	-0.09	·	·	·	·	·	·
O=C(Nc1ccc2oc(-c3ccccc3)nc2c1)c1ccc2c(c1)OCCO2	-3.7	-2.99*	i	1.4	16.5	-1.81	0.0079	0.00677	0.0295	0.00705	0.0348*	?
Clc1ccc2c(N/N=C/c3ccccc3Br)ccnc2c1	7.2	-0.0489	i	94.9	2.6	0.2	·	·	·	·	·	·
